The source made the active and inactive calls. No cut-off for these calls is given here.
Assays:
Canis familiaris [1] = organism: Canis familiaris; test: Renal blood flow was measured in dogs; I=Inactive; format: functional, organism-based; conditions: Canis lupus familiaris; Kidney
Canis familiaris [2] = organism: Canis familiaris; test: Renal vascular resistance was calculated as the ratio of the mean arterial blood pressure / mean renal blood flow; I=Inactive; format: functional, organism-based; conditions: Canis lupus familiaris
Rattus norvegicus [3] = organism: Rattus norvegicus; test: Adenylase cyclase activity in rat striatal membranes at the concentration of 10e-5; format: functional; conditions: Striatum, Membrane
Rattus norvegicus [4] = organism: Rattus norvegicus; test: Adenylase cyclase activity in rat striatal membranes at the concentration of 10e-6; format: functional; conditions: Striatum, Membrane
Rattus norvegicus [5] = test: Central dopaminergic activity for minimum concentration which produced 500 rotations(ip) in 2 h; format: functional
Outline: (§1)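 Rats with substantia nigra lesions scored for contralateral rotation after intraperitoneal dosing (routine), oral dosing for selected compounds, or intracaudal administration for intrinsic activity. RD500 and RD1000 are the minimum doses giving 500 and 1000 turns, respectively, in 2 h.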

Canis familiaris [6] = organism: Canis familiaris; test: Renal blood flow was measured in dogs; Highly significant activity; format: functional, organism-based; conditions: Canis lupus familiaris; Kidney
Canis familiaris [7] = organism: Canis familiaris; test: Renal vascular resistance was calculated as the ratio of the mean arterial blood pressure / mean renal blood flow; Highly significant activity; format: functional, organism-based; conditions: Canis lupus familiaris
Canis familiaris [8] = organism: Canis familiaris; test: Renal vascular resistance was calculated as the ratio of the mean arterial blood pressure / mean renal blood flow; Significant activity; format: functional, organism-based; conditions: Canis lupus familiaris
Canis familiaris [9] = test: Compound was evaluated for determining renal vascular resistance(iv) in dogs; format: functional, Canis lupus familiaris
Outline: (§2)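 Secondary renal screen in anesthetized dogs: cumulative dose-response by infusing drug at progressively increasing rates, 5 min per dose level. RVR ED15 is the average minimum cumulative dose lowering RVR by 15%; maximum effect is the average maximum % fall in RVR. Selectivity ratios are separations between RVR ED15 and doses giving 30% change in iliac vascular resistance, 20% in MABP, 20% in HR.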

Canis familiaris [10] = organism: Canis familiaris; test: Compound was evaluated for average maximum percent decrease in renal vascular resistance in dogs; format: functional, Canis lupus familiaris; outline: as §2
Rattus norvegicus [11] = test: Central dopaminergic activity for minimum concentration which produced 500 rotations at the dose of 10 mg/kg (i.p.) in 2 h; I=Inactive; format: functional, organism-based; set-up: dose 10 mg/kg; outline: as §1
[12] = Selectivity ratio of compound as ED15 relative to heart rate(HR) ED20; format: functional; outline: as §2
[13] = Selectivity ratio of compound as ratio of ED15 relative to mean arterial blood pressure(MABP) ED20; format: functional; outline: as §2
Canis familiaris [14] = organism: Canis familiaris; test: Renal blood flow was measured in dogs; Significant activity; format: functional, organism-based; conditions: Canis lupus familiaris; Kidney
[15] = Selectivity ratio of Compound as ratio of ED15 relative to iliac vascular resistance(IVR) ED30; format: functional; outline: as §2
Rattus norvegicus [16] = test: Central dopaminergic activity for minimum concentration which produced 500 rotations at the dose of 10 mg/kg (i.p.) in 2 h; format: functional; conditions: route intraperitoneal; outline: as §1
Rattus norvegicus [17] = test: Central dopaminergic activity against contralateral rotation(1000) in lesioned rats(po) in 2 h; format: functional
Outline: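 Oral dosing in rats with substantia nigra lesions, scoring contralateral rotations. RD1000 is the minimum dose producing 1000 turns in 2 h.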

Rattus norvegicus [18] = organism: Rattus norvegicus; test: Adenylase cyclase activity in rat striatal membranes at the concentration of 10e-7; format: functional; conditions: Striatum, Membrane

SMILES | RBF (Canis familiaris [1]) | RVR (Canis familiaris [2]) | DA response (Rattus norvegicus [3]) [%] | DA response (Rattus norvegicus [4]) [%] | RD500 (Rattus norvegicus [5]) [mg/kg] | RBF (Canis familiaris [6]) | RVR (Canis familiaris [7]) | RVR ED15 (Canis familiaris [9]) [mg/kg] | Decrease RVR (Canis familiaris [10]) [%] | Ratio [12] | Ratio [13] | Ratio [15] | further results
Br.Oc1cc2c(c(Cl)c1O)CCNCC2c1ccc(Cl)cc1 (configuration not stated) | inactive | inactive | 68 | 52 | 3.4 |  |  |  |  |  |  |  | 
CC(=O)Oc1cc2c(c(Cl)c1OC(C)=O)CCNCC2c1ccccc1 (configuration not stated) |  |  |  |  |  | Highly significant activity | Significant activity |  |  |  |  |  | 
Br.C=CCN1CCc2c(cc(O)c(O)c2Cl)C(c2ccc(Cl)c(O)c2)C1 (configuration not stated) |  |  |  |  |  | Highly significant activity |  | 0.019 | 39 | >319 | >319 |  | RVR (Canis familiaris [8]): Significant activity; RD500 (Rattus norvegicus [11]): inactive
Br.Oc1cc2c(c(Cl)c1O)CCNCC2c1cc(Cl)c(O)c(Cl)c1 (configuration not stated) |  |  |  |  |  |  |  | 0.165 | 18 | >37 | >37 | > 37 | RBF (Canis familiaris [14]): Significant activity; RVR (Canis familiaris [8]): Significant activity; RD500 (Rattus norvegicus [11]): inactive
NCCc1ccc(O)c(O)c1 [DOPAMINE] |  |  |  |  |  | Active | Active | 0.0027 | 36 | 141 | 113 | 56 | 
Cl.Oc1cc2c(c(Cl)c1O)CCN(Cc1ccco1)CC2c1ccccc1 (configuration not stated) |  |  | 82 | 41 |  | Highly significant activity | Significant activity | 0.2 | 26 | >6072 | >6072 | > 6070 | Contralateral turns in 2 h (Rattus norvegicus [16]): 611 turns/2 h
COc1ccc(CN2CCc3c(cc(O)c(O)c3Cl)C(c3ccccc3)C2)cc1 (configuration not stated) |  |  |  |  |  | Highly significant activity | Significant activity |  |  |  |  |  | RD500 (Rattus norvegicus [11]): inactive
Cl.Oc1cc2c(c(Cl)c1O)CCN(Cc1cccs1)CC2c1ccccc1 (configuration not stated) |  |  | 64 | 51 | 0.063 |  |  |  |  |  |  |  | RBF (Canis familiaris [14]): Significant activity; RVR (Canis familiaris [8]): Significant activity; RD1000 (Rattus norvegicus [17]): 5.8 mg/kg
Br.Oc1ccc(C2CNCCc3c2cc(O)c(O)c3Cl)cc1Br (configuration not stated) |  |  |  |  |  |  |  | 0.002 | 26 | >2995 | >2995 | 15 | 
Br.Cc1cccc(C2CN(C)CCc3c2cc(O)c(O)c3Cl)c1 (configuration not stated) | inactive | inactive | 14 | 15 | 0.041 |  |  |  |  |  |  |  | RD1000 (Rattus norvegicus [17]): 2 mg/kg
Br.CCN1CCc2c(cc(O)c(O)c2Cl)C(c2ccccc2)C1 (configuration not stated) |  |  | 55 | 48 | 0.015 | Highly significant activity | Significant activity | 0.045 | 16 | >6072 | 18 | 0.1 | RD1000 (Rattus norvegicus [17]): 4.9 mg/kg
Br.Cc1ccc(C2CNCCc3c2cc(O)c(O)c3Cl)cc1 (configuration not stated) | inactive | inactive | 42 | 23 |  |  |  |  |  |  |  |  | Contralateral turns in 2 h (Rattus norvegicus [16]): 420 turns/2 h
Br.CN1CCc2c(cc(O)c(O)c2Cl)C(c2cccc(Cl)c2)C1 (configuration not stated) | inactive | inactive | 13 | 22 | 0.03 |  |  |  |  |  |  |  | RD1000 (Rattus norvegicus [17]): 3.2 mg/kg
Br.Oc1ccc(C2CNCCc3c2cc(O)c(O)c3Cl)cc1Cl (configuration not stated) |  | inactive |  |  |  |  |  | 0.099 | 56 | 0 | -3 | -1 | RBF (Canis familiaris [14]): Significant activity; RD500 (Rattus norvegicus [11]): inactive
Br.CCCCN1CCc2c(cc(O)c(O)c2Cl)C(c2ccccc2)C1 (configuration not stated) | inactive | inactive | 90 | 85 |  |  |  |  |  |  |  |  | Contralateral turns in 2 h (Rattus norvegicus [16]): 611 turns/2 h
Br.C=CCN1CCc2c(cc(O)c(O)c2Cl)C(c2ccccc2)C1 (configuration not stated) |  |  |  |  | 0.03 | Active | Active |  |  |  |  |  | 
CC(=O)Oc1cc2c(c(Cl)c1OC(C)=O)CCN(C)CC2c1ccccc1.Cl (configuration not stated) | inactive | inactive |  |  | 0.025 |  |  |  |  |  |  |  | RD1000 (Rattus norvegicus [17]): 2.2 mg/kg
Br.Cc1cccc(C2CNCCc3c2cc(O)c(O)c3Cl)c1 (configuration not stated) |  |  | 94 |  | 0.47 | Highly significant activity | Significant activity | 0.015 | 56 | 7 | >6072 | 1 | DA response (Rattus norvegicus [18]): 76%
Br.Oc1cc(C2CNCCc3c2cc(O)c(O)c3Cl)ccc1Cl (configuration not stated) |  |  |  |  |  | Highly significant activity | Significant activity | 0.061 | 25 | >249 | >249 | > 249 | RD500 (Rattus norvegicus [11]): inactive
Br.OCCN1CCc2c(cc(O)c(O)c2Cl)C(c2ccccc2)C1 (configuration not stated) |  | inactive |  |  |  |  |  | 0.0045 | 42 | >6072 | >6072 | 929 | RBF (Canis familiaris [14]): Significant activity; Contralateral turns in 2 h (Rattus norvegicus [16]): 1310 turns/2 h
Br.Cc1ccccc1C1CNCCc2c1cc(O)c(O)c2Cl (configuration not stated) | inactive | inactive | 55 | 30 |  |  |  |  |  |  |  |  | Contralateral turns in 2 h (Rattus norvegicus [16]): 663 turns/2 h

— ChEMBL document CHEMBL1122032, “Dopaminergic activity of substituted 6-chloro-1-phenyl-2,3,4,5-tetrahydro-1H-3-benzazepines” (J Med Chem, 1982)
